According to ChEMBL document CHEMBL3576792, “Enhancement of antibiotic activity against multidrug-resistant bacteria by the efflux pump inhibitor 3,4-dibromopyrrole-2,5-dione isolated from a Pseudoalteromonas sp” (J Nat Prod, 2015):
Calls of active or inactive are those of the source. The calls are words filed in the database; no cut-off is given here.

Assays:
[1] = test system: Escherichia coli; experiment: Potentiation of levofloxacin-induced antibacterial activity Escherichia coli transformed with plasmid carrying MG1655 deltaBC/pABM assessed as levofloxacin MIC by p-iodonitrotetrazolium chloride colorimetric assay; assay type: functional
Outline: (§1)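 Checkerboard microdilution in Mueller-Hinton broth: two-fold dilutions of antibiotic crossed with dilutions of test compound above, at and below their MICs. Growth was read by INT colorimetric assay, with MIC as the lowest concentration showing no visible growth. FICs and FIC index were derived from these MICs. ΔBC/pABM and ΔBC/pXYM strains were grown with 100 μg/mL ampicillin and 1 mM IPTG.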

[2] = test system: Escherichia coli; experiment: Inhibition of AcrAB-TolC pump in Escherichia coli AG100 assessed as increase in intracellular H33342 fluorescence at >= 1 ug/ml after 60 mins by efflux inhibition assay; assay type: cell-based
Outline: (§2)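 AG100 (wild-type K-12) or AG100A (ΔacrAB) cells were grown in Luria broth at 37 °C and 200 rpm to OD600 1.0, PBS-washed and diluted to OD600 0.3. Cells took up 2.5 μM Hoechst 33342 with 22 mM glucose at 37 °C for about 30 min, then compound (0.06–64 μg/mL) or PAβN (15.6 μg/mL) was added. Fluorescence (Ex 350/Em 460 nm) was followed for 60 min and corrected for background. The last four time points were compared to dye-only control by ANOVA with Dunnett's test, run in duplicate.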

[3] = test system: Escherichia coli; experiment: Potentiation of oxacillin-induced antibacterial activity Escherichia coli transformed with plasmid carrying MG1655 deltaBC/pXYM assessed as oxacillin MIC by p-iodonitrotetrazolium chloride colorimetric assay; assay type: functional; outline: as §1
[4] = test system: Escherichia coli; experiment: Potentiation of tetracycline-induced antibacterial activity Escherichia coli transformed with plasmid carrying MG1655 deltaBC/pXYM by p-iodonitrotetrazolium chloride colorimetric assay; assay type: functional
[5] = test system: Escherichia coli; experiment: Potentiation of piperacillin-induced antibacterial activity Escherichia coli transformed with plasmid carrying MG1655 deltaBC/pABM assessed as piperacillin MIC by p-iodonitrotetrazolium chloride colorimetric assay; assay type: functional, organism-based; outline: as §1
[6] = test system: Escherichia coli; experiment: Potentiation of chloramphenicol-induced antibacterial activity Escherichia coli AG102 overexpressing AcrAB-TolC assessed as chloramphenicol MIC by p-iodonitrotetrazolium chloride colorimetric assay; assay type: functional; outline: as §1
[7] = test system: Escherichia coli; experiment: Potentiation of erythromycin-induced antibacterial activity Escherichia coli transformed with plasmid carrying MG1655 deltaBC/pABM assessed as erythromycin MIC by p-iodonitrotetrazolium chloride colorimetric assay; assay type: functional; outline: as §1
[8] = test system: Escherichia coli K-12; experiment: Inhibition of AcrAB-TolC pump in Escherichia coli K-12 AG100 assessed as increase in intracellular H33342 fluorescence at 0.25 ug/ml after 60 mins by efflux inhibition assay; assay type: cell-based
[9] = test system: Escherichia coli; experiment: Potentiation of chloramphenicol-induced antibacterial activity Escherichia coli transformed with plasmid carrying MG1655 deltaBC/pXYM by p-iodonitrotetrazolium chloride colorimetric assay; assay type: functional
[10] = test system: Escherichia coli; experiment: Potentiation of tetracycline-induced antibacterial activity Escherichia coli transformed with plasmid carrying MG1655 deltaBC/pABM by p-iodonitrotetrazolium chloride colorimetric assay; assay type: functional
[11] = test system: Escherichia coli; experiment: Potentiation of oxacillin-induced antibacterial activity Escherichia coli AG102 overexpressing AcrAB-TolC by p-iodonitrotetrazolium chloride colorimetric assay; assay type: functional, organism-based; outline: as §1
[12] = test system: Escherichia coli; experiment: Potentiation of levofloxacin-induced antibacterial activity Escherichia coli AG102 overexpressing AcrAB-TolC assessed as levofloxacin MIC by p-iodonitrotetrazolium chloride colorimetric assay; assay type: functional; outline: as §1
[13] = test system: Escherichia coli; experiment: Potentiation of tetracycline-induced antibacterial activity Escherichia coli transformed with plasmid carrying MG1655 deltaBC/pABM assessed as tetracycline MIC by p-iodonitrotetrazolium chloride colorimetric assay; assay type: functional; outline: as §1
[14] = test system: Escherichia coli; experiment: Potentiation of tetracycline-induced antibacterial activity Escherichia coli transformed with plasmid carrying MG1655 deltaBC/pXYM assessed as tetracycline MIC by p-iodonitrotetrazolium chloride colorimetric assay; assay type: functional; outline: as §1
[15] = test system: Escherichia coli; experiment: Potentiation of piperacillin-induced antibacterial activity Escherichia coli transformed with plasmid carrying MG1655 deltaBC/pXYM by p-iodonitrotetrazolium chloride colorimetric assay; assay type: functional
[16] = test system: Escherichia coli; experiment: Potentiation of ciprofloxacin-induced antibacterial activity Escherichia coli transformed with plasmid carrying MG1655 deltaBC/pXYM assessed as ciprofloxacin MIC by p-iodonitrotetrazolium chloride colorimetric assay; assay type: functional; outline: as §1
[17] = test system: Escherichia coli K-12; experiment: Inhibition of AcrAB-TolC pump in Escherichia coli K-12 AG100 assessed as increase in intracellular H33342 fluorescence at 64 ug/ml after 60 mins by efflux inhibition assay; assay type: cell-based; outline: as §2
[18] = test system: Escherichia coli; experiment: Potentiation of kanamycin-induced antibacterial activity Escherichia coli AG102 overexpressing AcrAB-TolC assessed as kanamycin MIC by p-iodonitrotetrazolium chloride colorimetric assay; assay type: functional; outline: as §1
[19] = test system: Escherichia coli; experiment: Potentiation of ciprofloxacin-induced antibacterial activity Escherichia coli AG102 overexpressing AcrAB-TolC assessed as ciprofloxacin MIC by p-iodonitrotetrazolium chloride colorimetric assay; assay type: functional; outline: as §1
[20] = test system: Escherichia coli; experiment: Potentiation of ciprofloxacin-induced antibacterial activity Escherichia coli AG102 overexpressing AcrAB-TolC by p-iodonitrotetrazolium chloride colorimetric assay; assay type: functional
[21] = test system: Escherichia coli; experiment: Potentiation of kanamycin-induced antibacterial activity Escherichia coli transformed with plasmid carrying MG1655 deltaBC/pABM by p-iodonitrotetrazolium chloride colorimetric assay; assay type: functional
[22] = test system: Escherichia coli K-12; experiment: Inhibition of AcrAB-TolC pump in Escherichia coli K-12 AG100 assessed as increase in intracellular H33342 fluorescence at 16 ug/ml after 60 mins by efflux inhibition assay; assay type: cell-based; outline: as §2
[23] = test system: Escherichia coli; experiment: Potentiation of chloramphenicol-induced antibacterial activity Escherichia coli transformed with plasmid carrying MG1655 deltaBC/pXYM assessed as chloramphenicol MIC by p-iodonitrotetrazolium chloride colorimetric assay; assay type: functional; outline: as §1
[24] = test system: Escherichia coli K-12; experiment: Inhibition of AcrAB-TolC pump in Escherichia coli K-12 AG100 assessed as […] at 4 ug/ml after 60 mins by accumulation assay
Outline: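 AG100 (wild-type K-12) or AG100A (ΔacrAB) grown in Luria broth at 37 °C and 200 rpm to OD600 1.0, PBS-washed, diluted to OD600 0.3. Cells given 2.5 μM H33342 with 22 mM glucose at 37 °C for ~30 min until stable, then compound (0.06–64 μg/mL) added. Fluorescence (Ex 350/Em 460) read for 60 min, background subtracted. Final 4 time points averaged; one-way ANOVA/Dunnett vs Hoechst-only; n = 8.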

[25] = test system: Escherichia coli; experiment: Effect on intracellular H33342 accumulation in Escherichia coli AG100A delta acrAB mutant at 16 ug/ml after 60 mins by accumulation assay; assay type: functional
Outline: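 Cells grown in Luria broth at 37 °C, 200 rpm to OD600 1.0, then washed twice in PBS and diluted in glucose-free PBS to OD600 0.3. H33342 was used at 2.5 μM with 22 mM glucose at 37 °C and allowed to accumulate for ~30 min. Compound was then added and fluorescence (Ex 350/Em 460 nm) followed for 60 min. Values are the mean RFU of the final 4 min, after media-plus-compound background was subtracted. Run in duplicate, n = 8.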

[26] = test system: Escherichia coli; experiment: Potentiation of levofloxacin-induced antibacterial activity Escherichia coli transformed with plasmid carrying MG1655 deltaBC/pABM MIC by p-iodonitrotetrazolium chloride colorimetric assay; assay type: functional
[27] = test system: Escherichia coli; experiment: Potentiation of kanamycin-induced antibacterial activity Escherichia coli transformed with plasmid carrying MG1655 deltaBC/pABM assessed as kanamycin MIC by p-iodonitrotetrazolium chloride colorimetric assay; assay type: functional; outline: as §1

O=C1NC(=O)C(Br)=C1Br
MIC [1]: 64 µg/mL
inhibition [2]: Active
MIC [3]: 64 µg/mL
fractional inhibitory concentration index (FICI) [4]: 0.58
MIC [5]: inactive
MIC [6]: 64 µg/mL
MIC [7]: 64 µg/mL
RFU [8]: -351
fractional inhibitory concentration index (FICI) [9]: 0.19
fractional inhibitory concentration index (FICI) [10]: 1
fractional inhibitory concentration index (FICI) [11]: inactive
MIC [12]: 128 µg/mL
MIC [13]: 128 µg/mL
MIC [14]: 8 µg/mL
fractional inhibitory concentration index (FICI) [15]: 0.52
MIC [16]: 32 µg/mL
RFU [17]: -68
MIC [18]: 2 µg/mL
MIC [19]: 2 µg/mL
fractional inhibitory concentration index (FICI) [20]: 0.5
fractional inhibitory concentration index (FICI) [21]: 0.75
RFU [22]: -34
MIC [23]: 64 µg/mL
RFU [24]: 1130
RFU [25]: 1100
fractional inhibitory concentration index (FICI) [26]: 0.75
MIC [27]: 128 µg/mL
